The values below come from ChEMBL document CHEMBL1132135, “Potent, orally absorbed glucagon receptor antagonists” (Bioorg Med Chem Lett, 1999).

A short description of data set [1]: Concentration in plasma (portal) following oral dose in rats at 0.25 hr. In kind it is ADME, organism-based. The note with it: rat. An outline of the steps: (§1)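 Fasted male Sprague-Dawley rats (300-400 g) were gavaged at 3.0 mg/kg, using a 0.3 mg/mL solution in 5% PEG-400/5% Tween-80/90% water at 10 mL/kg. At each time point animals were CO2-anesthetized. Portal vein blood was drawn first, then cardiac puncture at sacrifice. Samples were heparinized, held at 0 °C for up to 2 h, then centrifuged. Plasma proteins were precipitated with acetonitrile and analyzed by LC/MS/MS.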

Data set [2] is described as follows: Concentration in plasma (portal) following oral dose in rats at 1 hr. The data set is classed as ADME, organism-based. The settings on record: rat. An outline of the steps:
as §1

The nature of data set [3]: Concentration in plasma (portal) following oral dose in rats at 2 hr. The data set is classed as ADME, organism-based. The settings on record: rat. An outline of the steps:
as §1

The nature of data set [4]: Concentration in plasma (systemic) following oral dose in rats at 0.25 hr. In kind it is ADME, organism-based. The note with it: rat. An outline of the steps: as §1
Data set [5] is described as follows: Concentration in plasma (systemic) following oral dose in rats at 1 hr. In kind it is ADME, organism-based. The settings on record: rat. An outline of the steps:
as §1

Data set [6] can be described thus: Concentration in plasma (systemic) following oral dose in rats at 2 hr. In kind it is ADME, organism-based. The settings on record: rat. An outline of the steps: as §1
Data set [7] can be described thus: Concentration in plasma (systemic) following oral dose in mouse at 0.25 hr. The data set is classed as ADME, organism-based. An outline of the steps: (§2)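 Oral gavage in CD1 mice at 50 mg/kg, vehicle 5% PEG-400/5% Tween-80/90% water, 10 mL/kg. At each time point mice were CO2-anesthetized and bled by cardiac puncture at sacrifice. Samples were heparinized, kept at 0 °C for up to 2 h, then centrifuged to plasma. Plasma proteins were precipitated with acetonitrile and analyzed by HPLC.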

A short description of data set [8]: Concentration in plasma (systemic) following oral dose in mouse at 1 hr. In kind it is ADME, organism-based. An outline of the steps:
as §2

Data set [9] in a line: Concentration in plasma (systemic) following oral dose in mouse at 24 hr. The data set is classed as ADME, organism-based. An outline of the steps:
as §2

Data set [10] is described as follows: Concentration in plasma (systemic) following oral dose in mouse at 2 hr. The data set is classed as ADME, organism-based. An outline of the steps: as §2
The nature of data set [11]: Concentration in plasma (systemic) following oral dose in mouse at 4 hr. The data set is classed as ADME, organism-based. An outline of the steps:
as §2

The nature of data set [12]: Concentration in plasma (systemic) following oral dose in mouse at 6 hr. In kind it is ADME, organism-based. An outline of the steps: as §2
The target in data set [13] is T1, Glucagon receptor (Mus musculus, UniProt Q61606). As to the kind of experiment: Binding affinity towards glucagon receptor determined by reduction in binding of 125 I-glucagon to the murine glucagon receptor (mGLUR) expressed on CHO cells in presence of Mg+2. The data set is classed as cell-based. An outline of the steps: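 Mg2+ added at 5 mM, a physiological level, to the binding medium. IC50 reported in µM, with the number of determinations noted; where no IC50 was reached, percent inhibition is given at a single tested concentration.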
T1 sequence (Q61606 whole entry): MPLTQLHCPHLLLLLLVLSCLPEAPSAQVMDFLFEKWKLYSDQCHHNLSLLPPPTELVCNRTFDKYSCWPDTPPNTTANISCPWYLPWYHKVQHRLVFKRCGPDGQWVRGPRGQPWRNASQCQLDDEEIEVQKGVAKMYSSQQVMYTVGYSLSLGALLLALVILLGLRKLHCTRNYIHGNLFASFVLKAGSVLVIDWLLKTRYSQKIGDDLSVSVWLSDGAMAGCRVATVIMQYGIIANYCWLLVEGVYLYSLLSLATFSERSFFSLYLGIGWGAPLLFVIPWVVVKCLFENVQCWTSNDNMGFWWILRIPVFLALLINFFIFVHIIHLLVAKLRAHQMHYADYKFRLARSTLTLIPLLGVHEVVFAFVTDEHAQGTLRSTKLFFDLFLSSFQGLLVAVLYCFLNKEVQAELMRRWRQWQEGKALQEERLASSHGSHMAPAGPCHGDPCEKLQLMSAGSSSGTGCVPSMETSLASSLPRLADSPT

Data set [14] concerns the target T1, Glucagon receptor. As to the kind of experiment: Binding affinity towards glucagon receptor determined by reduction in binding of [125I]glucagon to the murine glucagon receptor (GGR) expressed on CHO cells in absence of Mg+2. In kind it is cell-based.
Data set [15] concerns the target T2, Glucagon receptor (Homo sapiens, UniProt P47871). As to the kind of experiment: biochemical. The data set is classed as cell-based, CHO.
The target of data set [16] is T2, Glucagon receptor. As to the kind of experiment: Binding affinity towards glucagon receptor determined by reduction in binding of [125I]glucagon to the human glucagon receptor (GGR) expressed on CHO cells in presence of Mg+2. The data set is classed as cell-based. An outline of the steps:
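Radioligand binding to the glucagon receptor was run with 5 mM Mg2+ added, described as a physiological concentration.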

Data set [17] concerns the target Mitogen-activated protein kinase 14 (Homo sapiens, UniProt Q16539). As to the kind of experiment: Inhibitory activity against p38-alpha kinase.
Data set [18] is described as follows: Selectivity ratio between the binding value of human glucagon receptor (GGR) with Mg+2 and the value of p38 kinase.
Data set [19] deals with T1, Glucagon receptor. As to the kind of experiment: Binding affinity towards glucagon receptor determined by reduction in binding of 125 I-glucagon to the murine glucagon receptor (mGLUR) expressed on CHO cells in presence of Mg+2 at 3 uM.
The nature of data set [20]: Inhibition of p38 kinase at 1 uM.
Data set [21] addresses T2, Glucagon receptor. As to the kind of experiment: Binding affinity towards glucagon receptor determined by reduction in binding of 125 I-glucagon to the human glucagon receptor (hGLUR) expressed on CHO cells in absence of Mg+2 at 2 uM. The data set is classed as cell-based.
The nature of data set [22]: Inhibition of p38 kinase at 2 uM.
Data set [23] addresses T1, Glucagon receptor. As to the kind of experiment: (§3) Binding affinity towards glucagon receptor determined by reduction in binding of 125 I-glucagon to the murine glucagon receptor (mGLUR) expressed on CHO cells in presence of Mg+2 at 1 uM. In kind it is cell-based.
For data set [24], the target named is T1, Glucagon receptor. As to the kind of experiment: Binding affinity towards glucagon receptor determined by reduction in binding of 125 I-glucagon to the murine glucagon receptor (mGLUR) expressed on CHO cells in absence of Mg. In kind it is cell-based.
Data set [25] has as its target Glucagon receptor (Mus musculus) (UniProt Q61606). The data set is described as §3. In kind it is cell-based.
A short description of data set [26]: Inhibition of p38 kinase at 10 uM.
The nature of data set [27]: Inhibition of p38 kinase at 5 uM.
Data set [28] is described as follows: Inhibition of p38 kinase. The settings on record: concentration not given here.
Data set [29] can be described thus: Inhibition of p38 kinase at 40 uM.

Each structure is given as a SMILES string.

Mitogen-activated protein kinase 14, sequence (Q16539 whole entry): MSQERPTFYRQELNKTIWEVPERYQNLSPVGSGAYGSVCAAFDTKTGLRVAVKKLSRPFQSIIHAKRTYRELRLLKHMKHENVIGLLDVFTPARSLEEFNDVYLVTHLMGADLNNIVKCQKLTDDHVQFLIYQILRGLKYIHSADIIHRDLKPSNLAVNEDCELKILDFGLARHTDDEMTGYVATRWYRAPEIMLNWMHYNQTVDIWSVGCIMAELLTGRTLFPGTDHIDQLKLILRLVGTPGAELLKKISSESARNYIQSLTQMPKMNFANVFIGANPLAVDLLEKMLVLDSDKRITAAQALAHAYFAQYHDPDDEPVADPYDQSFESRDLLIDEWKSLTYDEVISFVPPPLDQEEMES
T2 sequence (P47871 whole entry): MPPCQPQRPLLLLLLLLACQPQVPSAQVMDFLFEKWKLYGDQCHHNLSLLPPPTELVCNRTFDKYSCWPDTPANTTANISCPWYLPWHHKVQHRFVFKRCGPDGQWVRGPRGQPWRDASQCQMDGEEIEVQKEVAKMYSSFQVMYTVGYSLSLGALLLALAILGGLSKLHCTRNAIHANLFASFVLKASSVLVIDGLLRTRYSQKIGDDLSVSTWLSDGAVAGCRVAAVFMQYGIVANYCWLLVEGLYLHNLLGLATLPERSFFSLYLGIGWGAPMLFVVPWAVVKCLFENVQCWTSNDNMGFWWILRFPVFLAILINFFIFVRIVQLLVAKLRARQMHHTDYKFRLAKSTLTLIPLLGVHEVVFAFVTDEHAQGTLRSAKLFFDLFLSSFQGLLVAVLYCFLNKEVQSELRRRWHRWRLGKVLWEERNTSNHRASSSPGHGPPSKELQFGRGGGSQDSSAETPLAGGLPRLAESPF
Glucagon receptor (Mus musculus), sequence (Q61606 whole entry): as the sequence (Q61606 whole entry) above

In general, IC50 refers to the midpoint of a concentration-inhibition curve. For the compound `CCCOc1ccc(Br)cc1-c1cc(-c2ccc(Cl)cc2)[nH]c1-c1ccncc1`, the concentration at 0.25 h in [1] was determined as 25 nM; in data set [4], 9 nM; in data set [7] it was 1700 nM. The concentration at 1 h turned out to be 1240 nM in data set [2], 590 nM in data set [5] and 15200 nM in data set [8]. Further, the concentration at 2 h in data set [3] amounted to 1400 nM; in data set [6], 840 nM; in data set [10] it was 11700 nM. The compound further displayed a concentration at 24 h in [9] of 700 nM. The concentration at 4 h in data set [11] was determined as 16500 nM. Moreover, in data set [12], the concentration at 6 h amounted to 13100 nM. Also, the concentration for half-maximal inhibition (IC50) at Glucagon receptor [13] was found to be 250 nM; at Glucagon receptor [14], 37 nM; against Glucagon receptor [15], 7 nM; on Glucagon receptor [16], 170 nM; in data set [17], 1440 nM. The Ratio in data set [18] was 0.12.
A word on the Inhibition: it is the change of the read-out against control, counted positive when it falls. Take `Clc1ccc(-c2cc(-c3ccc(Cl)cc3)c(-c3ccncc3)[nH]2)cc1`: the half-maximal inhibitory concentration (IC50) at Glucagon receptor [14] came to 220 nM; against Glucagon receptor [15], 190 nM; on Glucagon receptor [16] it was 810 nM; in data set [17], 160 nM. In data set [18], the Ratio was determined as 5. For the same compound, the Inhibition on Glucagon receptor [19] was 42%.
By inhibition is commonly meant the drop in the measured response relative to a control, in per cent. With `CCCCOc1ccccc1-c1cc(-c2ccc(Cl)cc2)[nH]c1-c1ccncc1`, the IC50 at Glucagon receptor [13] turned out to be 1200 nM; on Glucagon receptor [14], 80 nM; against Glucagon receptor [15], 10 nM; on Glucagon receptor [16], 180 nM. For the same compound, in [20], the inhibition worked out at 16%.
`C[S+]([O-])c1ccc(-c2nc(-c3ccc(F)cc3)c(-c3ccncc3)[nH]2)cc1` (stereo not drawn) [SB-203580]: the inhibition at Glucagon receptor [21] was found to be 18%. In [22], this compound yielded an IC50 of 37 nM.
On to `Fc1ccc(-c2cc(-c3ccc(F)cc3)c(-c3ccncc3)[nH]2)cc1`, for which the IC50 on Glucagon receptor [14] came to 430 nM; at Glucagon receptor [15] it was 90 nM; on Glucagon receptor [16], 350 nM; in data set [17] it was 340 nM. The Ratio in data set [18] came to 1. Also, the Inhibition on Glucagon receptor [23] came to 7%.
Consider `Clc1ccc(-c2cc(-c3cccc(Br)c3)c(-c3ccncc3)[nH]2)cc1`, for which the IC50 is 230 nM at Glucagon receptor [24], 150 nM against Glucagon receptor [15], 1700 nM on Glucagon receptor [16] and 80 nM in data set [17]. Also, the inhibition in data set [25] worked out at 48%. Besides, in [18], the Ratio was 21.2.
On to `CCCOc1ccc(Cl)cc1-c1cc(-c2ccc(Cl)cc2)[nH]c1-c1ccncc1`, for which the half-maximal inhibitory concentration (IC50) at Glucagon receptor [13] came out at 1000 nM; at Glucagon receptor [14], 50 nM; against Glucagon receptor [15] it was 6 nM; at Glucagon receptor [16], 170 nM. In addition, in data set [26], the inhibition came to 31%.
Consider `CCCNc1ccccc1-c1cc(-c2ccc(Cl)cc2)[nH]c1-c1ccncc1`, for which the 50% inhibitory concentration (IC50) at Glucagon receptor [13] was greater than 3000 nM; on Glucagon receptor [14], 440 nM; on Glucagon receptor [15], 20 nM; at Glucagon receptor [16], 270 nM. Moreover, the inhibition in data set [27] came out at 52%.
Regarding `CCCOc1cccc(OCCC)c1-c1cc(-c2ccc(Cl)cc2)[nH]c1-c1ccncc1`, the half-inhibitory concentration (IC50) is greater than 3000 nM at Glucagon receptor [13], 670 nM at Glucagon receptor [14], 40 nM against Glucagon receptor [15] and 290 nM on Glucagon receptor [16]. Moreover, the inhibition in data set [28] turned out to be 5%.
Take `O=C(OCc1ccccc1)c1cc(-c2ccc(Cl)cc2)[nH]c1-c1ccncc1`: the IC50 was determined as 800 nM on Glucagon receptor [14], 60 nM on Glucagon receptor [15] and 1300 nM at Glucagon receptor [16]. In addition, the inhibition in [25] came to 8%; in data set [29] it was 69%.
